# According to ChEMBL document CHEMBL1141661, “Synthesis and anti-mycobacterial activity of (E)-N'-(monosubstituted-benzylidene)isonicotinohydrazide derivatives” (Eur J Med Chem, 2008):
# How the values were obtained:
# [1] = tested on: Mycobacterium tuberculosis; experiment: Antimycobacterial activity against rifampin and isoniazid-susceptible Mycobacterium tuberculosis H37Rv ATCC 27294 after 5 days by Alamar blue assay; type: functional; details: 120 h
# In short: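 Microplate Alamar Blue assay in Middlebrook 7H9 broth; compounds serially diluted on the plate, final concentrations […]. Plates sealed and incubated 37 °C for 5 days, then 1:1 Alamar Blue reagent/10% Tween 80 added and incubated a further 24 h. Blue scored as no growth, pink as growth; MIC is the lowest concentration preventing the blue-to-pink change.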
# [2] = Cytotoxicity against mouse macrophages assessed as cell viability at 0.1 ug/mL after 18 hrs by MTT assay; type: cell-based, Macrophage; details: read-out: Activity
# In short: (§1)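 Murine macrophages plated at 2.5 × 10⁶ cells/mL and held 1 h at 37 °C under 5% CO₂. Nonadherent cells were then flushed off with RPMI 1640. Adherent cells were exposed in triplicate to compound at 0.1, 1.0, 10.0 or 100, medium alone (live control) or 3% tween 20 (dead control). After 18 h MTT was added for 4 h. Formazan was dissolved in DMSO and A540 read.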
# [3] = Cytotoxicity against mouse macrophages assessed as cell viability at 1 ug/mL after 18 hrs by MTT assay; type: cell-based, Macrophage; details: read-out: Activity; in short: as §1
# [4] = Cytotoxicity against mouse macrophages assessed as cell viability at 10 ug/mL after 18 hrs by MTT assay; type: cell-based, Macrophage; details: read-out: Activity; in short: as §1
# [5] = Cytotoxicity against mouse macrophages assessed as cell viability at 100 ug/mL after 18 hrs by MTT assay; type: cell-based, Macrophage; details: read-out: Activity; in short: as §1
SMILES,MIC [1] [µg/mL],"viability at 18 h, 0.1 ug/mL [2] [%]","viability at 18 h, 1 ug/mL [3] [%]","viability at 18 h, 10 ug/mL [4] [%]","viability at 18 h, 100 ug/mL [5] [%]"
O=C(N/N=C/c1cccc(Cl)c1)c1ccncc1 [N'-(3-CHLOROBENZYLIDENE)ISONICOTINOHYDRAZIDE],0.31,100,100,100,100
N#Cc1ccccc1/C=N/NC(=O)c1ccncc1,0.62,100,100,100,95
O=C(N/N=C/c1ccccc1F)c1ccncc1,3.12,–,–,–,–
O=C(N/N=C/c1ccccc1Cl)c1ccncc1,1.25,–,–,–,–
COc1ccccc1/C=N/NC(=O)c1ccncc1,0.31,100,100,100,98
N#Cc1ccc(/C=N/NC(=O)c2ccncc2)cc1,5,–,–,–,–
O=C(N/N=C/c1ccc(Cl)cc1)c1ccncc1,0.31,100,97,97,96
CO[C@H]1/C=C/O[C@@]2(C)Oc3c(C)c(O)c4c(O)c(c(/C=N/N5CCN(C)CC5)c(O)c4c3C2=O)NC(=O)/C(C)=C\C=C\[C@H](C)[C@H](O)[C@@H](C)[C@@H](O)[C@@H](C)[C@H](OC(C)=O)[C@@H]1C [RIFAMPIN],1,–,–,–,–
CCOc1ccccc1/C=N/NC(=O)c1ccncc1,1.25,–,–,–,–
O=C(N/N=C/c1cccc([N+](=O)[O-])c1)c1ccncc1,5,–,–,–,–
O=C(N/N=C/c1cccc(Br)c1)c1ccncc1,2.5,–,–,–,–
CCOc1cccc(/C=N/NC(=O)c2ccncc2)c1,1.25,–,–,–,–
O=C(N/N=C/c1ccc(F)cc1)c1ccncc1,0.31,100,100,97,96
N#Cc1cccc(/C=N/NC(=O)c2ccncc2)c1,1.25,–,–,–,–
O=C(N/N=C/c1ccc([N+](=O)[O-])cc1)c1ccncc1 [N'-(4-NITROBENZYLIDENE)ISONICOTINOHYDRAZIDE],1.25,–,–,–,–
COc1ccc(/C=N/NC(=O)c2ccncc2)cc1,5,–,–,–,–
O=C(N/N=C/c1ccc(Br)cc1)c1ccncc1,5,–,–,–,–
O=C(N/N=C/c1cccc(F)c1)c1ccncc1,3.12,–,–,–,–
NNC(=O)c1ccncc1 [ISONIAZID],0.2,–,–,–,–
O=C(N/N=C/c1ccccc1)c1ccncc1 [N'-BENZYLIDENE ISONICOTINOHYDRAZIDE],3.12,–,–,–,–
O=C(N/N=C/c1ccccc1Br)c1ccncc1,5,–,–,–,–
COc1cccc(/C=N/NC(=O)c2ccncc2)c1,5,–,–,–,–
O=C(N/N=C/c1ccccc1[N+](=O)[O-])c1ccncc1,5,–,–,–,–
O=C(N/N=C/c1cccc(O)c1)c1ccncc1,1.25,–,–,–,–
